pIC50: −log10 of the molar value.
Experiments:
[1] = molecular target: Platelet-derived growth factor receptor beta (Mus musculus, UniProt P05622); test: Inhibition of [32P]ATP incorporated (phosphorylation) into glutamate-tyrosine copolymer substrate by mouse platelet-derived growth factor receptor beta
Outline: (§1)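 Enzymes were intracellular tyrosine kinase domain fragments (human FGFR-1 […], mouse PDGFR-β […]), 60–75 ng per reaction, in 25 mM HEPES pH 7.4 with 150 mM NaCl, 10 mM MnCl₂, 0.2 mM sodium orthovanadate, Glu-Tyr (4:1) random copolymer substrate and varied inhibitor. Reactions were started with [³²P]ATP (0.4 μCi), run 10 min at 25 °C and stopped with 15% TCA. IC50 was taken as the concentration reducing ³²P incorporation into the copolymer.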

[2] = molecular target: Fibroblast growth factor receptor 1 (Homo sapiens, UniProt P11362); test: Inhibition of [32P]ATP incorporated (phosphorylation) into glutamate-tyrosine copolymer substrate by human fibroblast growth factor receptor 1; outline: as §1
Sequence of Fibroblast growth factor receptor 1 (P11362 whole entry): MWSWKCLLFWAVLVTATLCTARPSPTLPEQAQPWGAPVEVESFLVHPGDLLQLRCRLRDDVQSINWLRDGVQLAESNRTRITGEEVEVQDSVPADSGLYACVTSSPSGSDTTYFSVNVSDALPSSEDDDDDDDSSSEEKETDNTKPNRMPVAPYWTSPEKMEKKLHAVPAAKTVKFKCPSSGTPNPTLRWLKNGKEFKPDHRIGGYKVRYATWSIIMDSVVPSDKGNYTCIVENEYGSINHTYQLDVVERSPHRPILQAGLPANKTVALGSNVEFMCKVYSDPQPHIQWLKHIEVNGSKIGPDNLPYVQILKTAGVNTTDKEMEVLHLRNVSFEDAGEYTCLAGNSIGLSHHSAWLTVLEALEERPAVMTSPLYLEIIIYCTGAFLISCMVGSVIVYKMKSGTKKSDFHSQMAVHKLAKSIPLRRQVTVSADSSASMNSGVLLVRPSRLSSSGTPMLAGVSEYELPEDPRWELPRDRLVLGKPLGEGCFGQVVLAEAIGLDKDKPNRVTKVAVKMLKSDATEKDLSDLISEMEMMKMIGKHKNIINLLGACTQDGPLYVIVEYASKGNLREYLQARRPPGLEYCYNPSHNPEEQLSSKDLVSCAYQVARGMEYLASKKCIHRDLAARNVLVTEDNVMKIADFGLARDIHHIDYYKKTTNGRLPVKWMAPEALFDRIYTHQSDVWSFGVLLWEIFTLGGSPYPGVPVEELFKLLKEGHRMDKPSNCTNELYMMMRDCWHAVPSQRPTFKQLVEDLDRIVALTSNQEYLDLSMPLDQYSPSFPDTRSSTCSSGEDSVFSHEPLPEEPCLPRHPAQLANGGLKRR

[3] = molecular target: T1, Platelet-derived growth factor receptor (PDGFr) (Rattus norvegicus, UniProt P20786+Q05030); test: Inhibition of Platelet-derived growth factor receptor beta autophosphorylation in Rat aorta vascular smooth muscle cells(RAVSMC).
[4] = molecular target: T1, Platelet-derived growth factor receptor (PDGFr); test: Inhibition of Platelet-derived growth factor receptor beta autophosphorylation in Rat aorta vascular smooth muscle cells(RAVSMC)

Sequence of Platelet-derived growth factor receptor beta (P05622 whole entry, the tested form may be a part): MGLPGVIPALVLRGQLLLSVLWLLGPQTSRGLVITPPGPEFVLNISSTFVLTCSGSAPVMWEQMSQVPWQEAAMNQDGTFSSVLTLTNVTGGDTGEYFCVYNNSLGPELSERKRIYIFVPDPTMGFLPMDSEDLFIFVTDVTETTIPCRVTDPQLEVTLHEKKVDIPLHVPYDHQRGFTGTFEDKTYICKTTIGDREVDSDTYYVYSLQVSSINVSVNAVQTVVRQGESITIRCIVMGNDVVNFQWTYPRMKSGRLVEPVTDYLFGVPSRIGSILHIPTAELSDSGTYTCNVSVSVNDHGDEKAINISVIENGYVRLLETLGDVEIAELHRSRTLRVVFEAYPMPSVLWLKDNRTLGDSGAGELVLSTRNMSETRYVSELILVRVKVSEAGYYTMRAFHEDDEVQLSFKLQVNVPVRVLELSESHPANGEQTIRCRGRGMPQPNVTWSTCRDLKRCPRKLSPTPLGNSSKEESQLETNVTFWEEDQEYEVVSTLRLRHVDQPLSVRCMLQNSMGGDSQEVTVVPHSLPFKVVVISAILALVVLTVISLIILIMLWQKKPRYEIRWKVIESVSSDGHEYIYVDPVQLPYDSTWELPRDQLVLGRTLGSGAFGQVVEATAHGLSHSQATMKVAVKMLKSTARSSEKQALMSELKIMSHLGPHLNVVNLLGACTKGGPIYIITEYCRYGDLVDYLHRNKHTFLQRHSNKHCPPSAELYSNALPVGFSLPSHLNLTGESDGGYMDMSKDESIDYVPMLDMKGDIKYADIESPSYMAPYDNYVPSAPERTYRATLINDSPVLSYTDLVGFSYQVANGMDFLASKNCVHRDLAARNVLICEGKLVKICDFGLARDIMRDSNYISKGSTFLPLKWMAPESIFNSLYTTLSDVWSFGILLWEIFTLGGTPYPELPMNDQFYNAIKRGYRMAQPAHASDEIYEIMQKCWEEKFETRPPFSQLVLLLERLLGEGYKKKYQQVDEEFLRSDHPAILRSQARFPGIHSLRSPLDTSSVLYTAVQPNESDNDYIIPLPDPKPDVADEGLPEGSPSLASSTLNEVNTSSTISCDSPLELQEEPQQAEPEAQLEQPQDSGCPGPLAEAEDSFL

## C=CCOc1ccc2c(c1)ncn2-c1ccccc1
[1]
  pIC50: 6.21

## COc1cc2ncn(-c3ccccc3)c2cc1C=O
[1]
  pIC50: 6.00
[2]
  pIC50: 4.60

## Oc1ccc2c(ncn2-c2ccccc2)c1Br
[1]
  pIC50: < 4.30
[2]
  pIC50: < 4.30

## CN(C)CCCCOc1ccc2c(c1)ncn2-c1ccccc1
[1]
  pIC50: 6.80
[2]
  pIC50: 5.17

## COc1ccc2c(ncn2-c2ccccc2)c1O
[2]
  pIC50: < 4.30

## CCCOc1ccc2c(c1)ncn2-c1ccccc1
[1]
  pIC50: 6.60

## COc1ccc2c(ncn2-c2ccccc2)c1OC
[1]
  pIC50: < 4.30
[2]
  pIC50: < 4.30

## COc1cc2ncn(-c3ccccc3)c2cc1CO
[1]
  pIC50: 6.43
[2]
  pIC50: 4.96

## c1ccc(-n2cnc3cc(OCCCN4CCOCC4)ccc32)cc1
[1]
  pIC50: 6.77

## COc1ccc2c(c1)ncn2-c1ccc(N)cc1
[3]
  IC50: 1360 nM
[1]
  pIC50: 6.55

## NCCOc1ccc2c(c1)ncn2-c1ccccc1
[1]
  pIC50: 6.19

## CSc1ccc2c(c1)ncn2-c1ccccc1
[1]
  pIC50: 6.13
[2]
  pIC50: 4.57

## c1ccc(-n2cnc3cc(SCCCN4CCOCC4)ccc32)cc1
[1]
  pIC50: < 4.30
[2]
  pIC50: 4.62

## COc1c(O)ccc2c1ncn2-c1ccccc1
[1]
  pIC50: < 4.30
[2]
  pIC50: < 4.30

## CN(C)CCCOc1ccc2c(c1)ncn2-c1ccccc1
[1]
  pIC50: 6.82

## C=CCOc1ccc2c(ncn2-c2ccccc2)c1Br
[1]
  pIC50: < 4.30
[2]
  pIC50: < 4.30

## c1ccc(-n2cnc3cc(OCC4CO4)ccc32)cc1 (stereo not drawn)
[1]
  pIC50: 6.49
[2]
  pIC50: 4.74

## Oc1cccc2c1ncn2-c1ccccc1
[1]
  pIC50: 4.85

## CCOc1ccc2c(c1)ncn2-c1ccccc1
[1]
  pIC50: 6.62
[2]
  pIC50: 4.59

## OCC(O)COc1ccc2c(c1)ncn2-c1ccccc1 (stereo not drawn)
[1]
  pIC50: 6.51

## c1ccc(-n2cnc3cc(OCCN4CCOCC4)ccc32)cc1
[4]
  IC50: 790 nM
[1]
  pIC50: 6.14

## C=CCc1c(O)ccc2c1ncn2-c1ccccc1
[1]
  pIC50: < 4.30
[2]
  pIC50: < 4.30

## OCCCCOc1ccc2c(c1)ncn2-c1ccccc1
[1]
  pIC50: 6.35

## COC(=O)c1cc2c(cc1OC)ncn2-c1ccccc1
[1]
  pIC50: 6.06

From ChEMBL document CHEMBL1132255, “Structure-activity relationships for 5-substituted 1-phenylbenzimidazoles as selective inhibitors of the platelet-derived growth factor receptor” (J Med Chem, 1999)
